Screening data (PubChem BioAssay)
Only some compounds are listed: those with a hit (about 1.8% of all), similar ones and a draw of the others.
CHRM4 agonist: human M4 muscarinic receptor agonists, primary screen, CHO-K1 cells, Fluo-8 calcium fluorescence | Muscarinic acetylcholine receptor M4 (Homo sapiens), P08173 | CHO-K1 hM4/Gqi5; vehicle 0%, full acetylcholine response 100% | activation, % at 3 µM | 360,000 compounds, 0.14% hits | AID 624127, 2012;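 active means activation above the run mean over all test wells plus 3 SD, cut at about 32% in these data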;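 further: peak over basal fluorescence ratio per well then scaled between controls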
Target sequence (P08173 whole entry, looked up): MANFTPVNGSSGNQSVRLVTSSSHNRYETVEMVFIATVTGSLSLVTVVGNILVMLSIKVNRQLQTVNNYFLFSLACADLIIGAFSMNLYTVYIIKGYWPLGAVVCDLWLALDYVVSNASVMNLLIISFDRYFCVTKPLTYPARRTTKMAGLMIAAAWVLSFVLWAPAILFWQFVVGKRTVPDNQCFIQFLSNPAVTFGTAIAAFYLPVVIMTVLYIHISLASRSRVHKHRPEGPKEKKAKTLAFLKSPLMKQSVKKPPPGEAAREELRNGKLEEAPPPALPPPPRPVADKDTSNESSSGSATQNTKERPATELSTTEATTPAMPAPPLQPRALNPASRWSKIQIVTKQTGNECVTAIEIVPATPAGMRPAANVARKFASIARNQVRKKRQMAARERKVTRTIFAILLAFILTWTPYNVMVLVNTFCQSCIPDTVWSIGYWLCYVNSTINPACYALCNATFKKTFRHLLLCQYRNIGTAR
CHRM5 agonist: human M5 muscarinic receptor agonists, primary screen, CHO-K1 cells, Fluo-8 calcium fluorescence; Muscarinic acetylcholine receptor M5 (Homo sapiens), P08912; CHO-K1 hM5 cells; 0% DMSO wells, 100% maximal acetylcholine response; activation, % at 3 µM; 360,000 compounds, 0.19% hits;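 active means activation above the run's mean over test compounds plus 3 SD, cut at about 23% in these data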;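 further: signal is peak over basal fluorescence ratio across the kinetic read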
CHRM4 antagonist: human M4 muscarinic receptor antagonists, primary screen, CHO cells, Fluo-8 calcium fluorescence. CHO-hM4 cells, ACh EC80. inhibition, % at 3 µM. 360,000 compounds, 0.73% hits;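 active means inhibition above its plate's cutoff, the mean inhibition of sample wells plus 3 SD, cut at about 27% in these data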
M5 antag: human M5 muscarinic receptor antagonists, primary screen, CHO cells, Fluo-8 calcium fluorescence | CHO-hM5 cells, ACh EC80 | inhibition, % at 3 µM | 360,000 compounds, 0.59% hits | Muscarinic acetylcholine receptor M5 (Homo sapiens), P08912;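 active means inhibition above a per-plate cutoff, the mean of that plate's test compounds plus 3 SD, cut at about 27% in these data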
CHRM5 PAM: human M5 muscarinic receptor positive allosteric modulators, primary screen, CHO-K1 cells, Fluo-8 calcium fluorescence; Muscarinic acetylcholine receptor M5 (Homo sapiens), P08912; CHO-K1 hM5, ACh EC20 PAM; 0% = ACh EC20, 100% = ACh EC100; activation, % at 3 µM; 360,000 compounds, 0.3% hits; AID 624038, 2012;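 active means activation above the run cutoff, the mean activation of all test compounds plus 3 SD, cut at about 18% in these data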
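Assay system: CHO-K1 hM5 cells / Incubation: Fluo-8 loading 80 min at 37 °C plus 30 min room temperature / Technique: Fluo-8 calcium dye fluorescence, kinetic read / Repeats: single replicate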
M4 PAM: human M4 muscarinic receptor positive allosteric modulators, primary screen, CHO-K1 cells, Fluo-8 calcium fluorescence; activation, % at 3 µM; CHO-K1 hM4/Gqi5, ACh EC20; 0% = ACh EC20, 100% = maximal ACh; Muscarinic acetylcholine receptor M4 (Homo sapiens), P08173; 360,000 compounds, 0.4% hits;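 active means activation above its plate's cutoff, the mean activation of sample wells plus 3 SD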
Of the large screens only hits and unclear results are named; the others gave an inactive call.

CCC(C)(O)C(=O)OC1C(=O)OC2CC3C(C)=CC(O)C(O)C3(C)C3C4(O)OCC23C1C(C)C4O (centres undefined)	none
Clc1cc(Cl)cc(NC2=NCCS2)c1	none
CC(=O)OC(C)(C)/C=C/C(=O)[C@](C)(O)C1[C@H](O)C[C@@]2(C)C3CC=C4C(C[C@H](O)C(=O)C4(C)C)[C@]3(C)C(=O)C[C@]12C (some centres undefined)	M4 PAM 24
O=C(CF)NC(NC(=S)Nc1ccccc1O)C(Cl)(Cl)Cl (centres undefined)	M4 PAM 20
CCN1CCN(c2cn[nH]c(=O)c2Cl)CC1	none
O=C(NP(=O)(N1CC1)N1CC1)c1cc(I)ccc1I	none
CN(C)/C=C/C(=O)C(Cl)(Cl)Cl	none
O=C(Cn1ncc2c3ccccc3n(Cc3ccc(F)cc3)c2c1=O)N1CCC2(CC1)OCCO2	none
Cc1ccc(-c2cc(-c3ccccc3)cc(-c3ccccc3)[n+]2-c2ccc(C(=O)O)cc2)cc1	M4 PAM 25
CC(CC(C)(C)N1CC1)=NNC(=O)Nc1cccc2ccccc12	none
CC(C)(O)/C=C/C(=O)C(C)(O)C1C(O)CC2(C)C3CC=C4C(C=C(O)C(=O)C4(C)C)C3(C)C(=O)CC12C (centres undefined)	CHRM5 PAM 19
Nc1ccnn1C1CCNCC1	M5 antag 27
CCN1CCN(c2nc3c(c(=O)[nH]2)CCCC3)CC1	M4 PAM 26
Cc1ccc(-c2cc(-c3ccc(C)cc3)[n+](-c3ccc(C(=O)O)cc3)c(-c3ccc(C)cc3)c2)cc1	none
c1ccc(CCN2CCCCC2)nc1	none
OCC1CN1C1CCCCC1 (centres undefined)	none
O=C(O)C(O)(c1ccccc1)C1CCCCC1 (centres undefined)	none
CCOC(C(=O)OCC(O)CN(CC)CC)(c1ccccc1)c1ccccc1 (centres undefined)	none
CCN(CC)CCCOC(=O)C(OC)(c1ccccc1)c1ccccc1	CHRM4 antagonist 53, M5 antag 56
C/C(=N\N1CCCCCC1)c1c(O)n(-c2ccccc2C)c(=O)[nH]c1=O	none
CN1CCC(n2nccc2N)CC1	none
CC(C)(C)n1nnnc1C(c1ccccc1)N1CCC2(CC1)C(=O)NCN2c1ccccc1 (centres undefined)	none
Clc1ccc(C(OCCN2CCCCC2)c2ccccc2)cc1 (centres undefined)	CHRM4 antagonist 38, M5 antag 57
CCOC(=O)c1c(NS(=O)(=O)c2ccccc2)n(CCCOC)c2nc3ccccc3nc12	M4 PAM 23
COc1ccc(-[n+]2c(-c3ccccc3)cc(-c3ccc(C)cc3)cc2-c2ccccc2)cc1	CHRM4 antagonist 82, M5 antag 81
CC(C#N)CCC#N (centres undefined)	none
CCOC(C(=O)OCCC[N+](C)(CC)CC)(c1ccccc1)c1ccccc1	M5 antag 55
CCCOC(=O)c1ccc(-[n+]2c(-c3ccccc3)cc(-c3ccccc3)cc2-c2ccccc2)cc1	CHRM4 antagonist 46, M5 antag 31
COc1ccc(-c2ccc3c(c2)CN(C(=O)NC2CCCCC2)Cc2cnnn2-3)cc1	none
O=c1[nH]c2ccccc2n1C1CCN(C(CCc2ccccc2)c2nnnn2C2CCCCC2)CC1 (centres undefined)	none
CC[N+](C)(CC)CCCOC(=O)C(O)(c1ccccc1)C1CCCCC1 (centres undefined)	CHRM4 antagonist 99, M5 antag 98
Brc1ccc(-[n+]2c(-c3ccccc3)cc(-c3ccccc3)cc2-c2ccccc2)cc1	CHRM4 antagonist 40
c1ccc(C(OCCN2CCN(c3ncccn3)CC2)c2ccccc2)cc1	none
